What was measured:
[1] = target: T1, Amine oxidase [flavin-containing] B (Mus musculus, UniProt Q8BW75); assay: Inhibition of mouse brain MAOB
T1 sequence (Q8BW75 whole entry): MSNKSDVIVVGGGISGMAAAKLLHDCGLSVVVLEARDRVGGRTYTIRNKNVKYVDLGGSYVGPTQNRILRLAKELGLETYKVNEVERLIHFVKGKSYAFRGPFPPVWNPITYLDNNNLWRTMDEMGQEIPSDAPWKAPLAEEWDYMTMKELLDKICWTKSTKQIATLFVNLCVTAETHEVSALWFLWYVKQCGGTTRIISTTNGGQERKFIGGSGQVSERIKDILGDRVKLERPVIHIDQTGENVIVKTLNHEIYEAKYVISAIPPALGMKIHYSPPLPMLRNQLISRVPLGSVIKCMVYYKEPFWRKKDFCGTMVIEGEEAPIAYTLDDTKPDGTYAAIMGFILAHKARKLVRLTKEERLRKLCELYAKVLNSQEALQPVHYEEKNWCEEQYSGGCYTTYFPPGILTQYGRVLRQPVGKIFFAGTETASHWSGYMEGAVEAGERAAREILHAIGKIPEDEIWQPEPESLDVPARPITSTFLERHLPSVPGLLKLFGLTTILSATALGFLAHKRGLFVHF

[2] = Inhibition of MAOB from baboon liver by spectrophotometry; set-up: species or system Papio hamadryas
Summary of the method: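 Mitochondrial fraction of baboon liver (no MAO-A activity, so no clorgyline), 0.15 mg protein/mL in 100 mM sodium phosphate pH 7.4. Substrate MMTP 50 µM, 4% DMSO final. Incubated 37 °C for 10 min, then stopped with perchloric acid and centrifuged. MMDP+ read at 420 nm. At least eight concentrations over 3 orders of magnitude; IC50 from sigmoidal fit, mean ± SEM of duplicates.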

[3] = Inhibition of NOS in Sprague-Dawley rat brain homogenate assessed as conversion of oxy-hemoglobin to met-hemoglobin; assay type: tissue-based
Summary of the method: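 Brain of male Sprague-Dawley rat homogenised in HEPES/sucrose/EDTA/DTT with protease inhibitors and PMSF; the 12,000g supernatant is the enzyme source. Mix holds 500 µM HEPES, 250 µM CaCl2, homogenate from 2.36 mg tissue and 5% DMSO. Pre-incubated 3 min at 37 °C, then started with oxyHb 1.09 µM, NADPH 100 µM and L-arginine 100 µM. Scanned 390–430 nm every 10 s for 10 min; metHb taken as A401−A411. IC50 from rate versus log concentration.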

Papio hamadryas [4] = species on record: Papio hamadryas; assay: Inhibition of MAOB from baboon liver at 30 uM by spectrophotometry
Rattus norvegicus = species on record: Rattus norvegicus; assay: Ratio of IC50 for aminoguanidine to IC50 for drug for NOS in Sprague-Dawley rat brain homogenate; assay type: tissue-based
[5] = Inhibition of recombinant NOS from rat brain
Papio hamadryas [6] = species on record: Papio hamadryas; assay: Inhibition of MAOB from baboon liver at 100 uM by spectrophotometry

Row | IC50 [2] [µM] | Ki [2] [µM] | IC50 [3] [µM] | Structure (SMILES) | further results
1 | – | – | – | Cn1c(=O)c2c(nc(/C=C/c3cccc(Cl)c3)n2C)n(C)c1=O | Ki [1]: 0.1 µM
2 | 0.602 | 0.348 | 577 | Cn1c(N)c(/N=C/C=C/c2cccc(Cl)c2)c(=O)n(C)c1=O | –
3 | – | – | 467 | Cn1c(N)c(/N=C/c2ccccc2)c(=O)n(C)c1=O | inhibition (Papio hamadryas [4]): 17.8%; Ratio IC50 (Rattus norvegicus): 23
4 | – | – | – | Nc1nc(N)c2c(n1)NCC(c1ccccc1)N2 (configuration not stated) | IC50 [5]: 6 µM
5 | 0.314 | 0.181 | 1060 | Cn1c(=O)c2nc(/C=C/c3cccc(Cl)c3)cnc2n(C)c1=O | –
6 | 4.89 | 2.82 | – | Cn1c(=O)c2nc(-c3cccc(Cl)c3)cnc2n(C)c1=O | –
7 | 12.1 | 6.96 | – | Cn1c(N)c(/N=C/C=C/c2ccccc2)c(=O)n(C)c1=O | –
8 | – | – | – | C[C@H](O)[C@H](O)C1CNc2nc(N)nc(N)c2N1 (some centres not stated) | Ki [5]: 0.013 µM
9 | 7.03 | 4.06 | 6970 | Cn1c(N)c(/N=C/c2cccc(Cl)c2)c(=O)n(C)c1=O | –
10 | – | – | 443 | Cn1c(=O)c2nc(-c3ccccc3)cnc2n(C)c1=O | inhibition (Papio hamadryas [6]): 12.2%; Ratio IC50 (Rattus norvegicus): 23

Reference: ChEMBL document CHEMBL1152650, “Synthesis and in vitro evaluation of pteridine analogues as monoamine oxidase B and nitric oxide synthase inhibitors” (Bioorg Med Chem, 2009)
